Our source for the cytotoxicity values is ChEMBL document CHEMBL4513216, “Probing the Open Global Health Chemical Diversity Library for Multistage-Active Starting Points for Next-Generation Antimalarials” (ACS Infect Dis, 2020).

Structures are written as SMILES.

This data set can be described thus: Toxicity liver stage against HepG2, at 10uM. The data set is classed as cell-based. To be noted: human, HepG2-A16-CD81EGFP cells; read-out: INHIBITION
Set-up: test concentration 10 uM, cell line HepG2-A16-CD81EGFP. The essentials:
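Uninfected HepG2-A16-CD81EGFP cells, 3 × 10^3 per well, 1536-well, plated on prespotted compound at 10 μM final, parasite-free screening media added to match infected plates; puromycin 10 μM positive, DMSO 0.5% negative; run in parallel with 48 h PbLuc assay at 37 °C, 5% CO2; viability by CellTiter-Glo luminescence, normalized to controls.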
Consider `Cn1cccc(NC(=O)COc2ccc(Cl)cc2)c1=O`, for which the cytotoxicity at 10 µM stood at 4.69%.
For `CCN(Cc1cnn(C)c1)S(=O)(=O)N1CCCC1c1ccco1` (stereo unspecified) the value was -3.55%.
With `Cc1nc2c(c(C)c1CC(=O)NCc1ccc(F)cc1)c(=O)[nH]n2C`, the cytotoxicity at 10 µM is -15.9%.
For `Cc1cnc(CN(C)CC2CCCN2c2cccnn2)cn1` (stereo unspecified) the value was -0.241%.
In the case of `COc1ccc(C(=O)Nc2cnn(CC(=O)NC3CCCC3)c2)c(O)c1` it was -14.8%; in that of `CC(C)CC(=O)N1CCC(Nc2nc(O)cc(-c3ccsc3)n2)CC1`, 11.3%.
For `CCn1cc(CN2CCCN(C(=O)c3cc(C)no3)CC2)cn1`, the cytotoxicity at 10 µM stood at 3.22%.
On to `O=C(CCn1ccc2cc(Br)ccc21)/N=c1\[nH]nc(C2CCCO2)s1` (stereo unspecified), for which the cytotoxicity at 10 µM is -2.31%.
Turning to `Cc1nc(N(C)C)ncc1C(=O)N(Cc1ccncc1)CC1CCCO1` (stereo unspecified), the cytotoxicity at 10 µM is -1.59%.
In the case of `CC(Cn1ccnc1)NC(=O)NCCc1ccc(Cl)s1` (stereo unspecified) it was -12.4%.
For `CCC(CN1CCCC1)NC(=O)C1(c2ccc(F)cc2)CC1` (stereo unspecified) the value was -1.76%; for `CN1CCN(Cc2c(Cl)ccc(O)c2Cl)CC1C(=O)O` (stereo unspecified), 9.46%; for `CNC(=O)[C@@]12CCO[C@@H]1CCN(Cc1c(C)noc1C)C2`, -70.5%.
For `Cn1cc(C(=O)NCC2CCN(C(=O)NC3CC3)CC2)cn1` the value was 2.05%.
Consider `CCOCc1cnc2n1CCN(C(=O)c1cn(C)c3ccccc13)C2C` (stereo unspecified), for which the cytotoxicity at 10 µM is -108%.
On to `Cc1nc(N2CCCC2)nc(C)c1NS(=O)(=O)c1ccccc1F`, for which the cytotoxicity at 10 µM is -3.92%.
On to `Cc1ccc2nc(C3CCCN3C(=O)c3cc(=O)[nH]c(=O)[nH]3)[nH]c2c1` (stereo unspecified), for which the cytotoxicity at 10 µM is 18.7%.
Take `O=C([C@H]1C[C@@H]2CCN(C3CCOCC3)C[C@H]2O1)N1CCCC1`: the cytotoxicity at 10 µM is 7.31%.
Regarding `COc1cccc(CN(C)Cc2cc(C#N)ccc2F)c1OC`, the cytotoxicity at 10 µM was -5%.
In the case of `Cc1noc(CS(=O)(=O)C/C=C/c2ccccc2)n1` it was -10.9%.
For `CN1CC[C@H]2CN(C(=O)c3ccc4sc5c(c4c3)CCNC5=O)C[C@H]21` the value was -0.193%.
Take `c1ncc2c(n1)CN(CC1CCCCO1)CC2` (stereo unspecified): the cytotoxicity at 10 µM came out at 2.93%.
`COc1cccc(-c2cc(C(=O)NCCn3nc(C)nc3C)[nH]n2)c1`: the cytotoxicity at 10 µM is -2.77%.
For `Cc1cc(C)n(CCC(=O)N2CCC(c3nc(C(C)C)no3)CC2)n1` the value was -16.1%; for `COc1ccc(C(NC(=O)c2cccc[n+]2[O-])C2CC2)cc1` (stereo unspecified), 7.12%.
Consider `Nc1ccc(C(=O)N2CCC(Oc3cccc(C(F)(F)F)c3)CC2)cn1`, for which the cytotoxicity at 10 µM was determined as 5.3%.
In the case of `Cc1ccc(-n2ncc(C(=O)N(C)C3CCN(C)CC3)c2N)cc1C` it was -8.56%; in that of `CC(C)c1cnc(CN(C)C2CCN(CCc3cnn(C)c3)C2)o1` (stereo unspecified), -7.12%; in that of `CC(=O)N1CCC2(CC1)C(=O)N(C)c1ccc(F)cc12`, -116%.
Consider `Cc1nn(CC(=O)NCCc2ccncc2)c(=O)n1Cc1ccccc1`, for which the cytotoxicity at 10 µM came to 18.5%.
Turning to `COC(=O)NCCCC(=O)NCC1(c2cccc(Cl)c2)CC1`, the cytotoxicity at 10 µM was determined as 1.42%.
For `CN(C)c1cc(C(=O)NCC2(c3ccc(F)cc3)CC2)ccn1` the value was 8.59%; for `CC(C)C(O)C(=O)N1CCC2(CC1)c1nc[nH]c1CCN2S(C)(=O)=O` (stereo unspecified), -0.232%; for `CC1(NC(=O)Cc2csc(-c3ccccc3Cl)n2)CCS(=O)(=O)C1` (stereo unspecified), -9.81%.
For `O=C(NCCO)Nc1cccc(Cl)c1SC(F)F` the value was 5.98%; for `CC(C)c1ncncc1C(=O)NCCN1CCCCCC1`, 5.15%.
For `Cc1ccc(-c2noc(CN3CCc4cncnc4C3)n2)cc1` the value was 1.04%; for `O=C1NCCCCC1NC(=O)C1(Oc2ccc(Cl)cc2)CCNCC1` (stereo unspecified), -6.21%; for `Cc1cc(C)c2nc(C)cc(C(=O)N3CC(O)CO3)c2c1` (stereo unspecified), 16.5%.
In the case of `COc1cc2nc(NCCNS(C)(=O)=O)cc(C)c2cc1OC`, the cytotoxicity at 10 µM is -1.08%.
`CSCCC(NC(=O)C1CC1)C(=O)N(C)Cc1ccsc1` (stereo unspecified): the cytotoxicity at 10 µM is -3.96%.
Turning to `CC(C)(C)n1ccc(C(=O)N2CCCC(c3ccc(C(=O)O)cc3)C2)c1` (stereo unspecified), the cytotoxicity at 10 µM came out at 1.31%.
For `CCOC(=O)c1nc(CN2CCN(C(C)C(=O)NC3CC3)CC2)cs1` (stereo unspecified), the cytotoxicity at 10 µM was -2.52%.
Turning to `Cc1ncncc1C(=O)N1C[C@@H]2CC[C@H]1CN(C(=O)c1ccncc1)C2`, the cytotoxicity at 10 µM is -7.61%.
As to `CC(NC(=O)c1cc(-c2cccc(Cl)c2)no1)C(=O)N1CCCC1` (stereo unspecified), the cytotoxicity at 10 µM is 3.59%.
As to `CC(C)NC(=O)CC1CC2(CCN(CC3CC3)CC2)Oc2ccccc21` (stereo unspecified), the cytotoxicity at 10 µM was -2.42%.
In the case of `c1cnc(N2CCc3onc(CN4CCCC4)c3C2)cn1` it was -3.09%; in that of `CCCc1cc(CNC2CCN(c3nc4ccccc4s3)CC2)on1`, -4.34%; in that of `COc1ccc(C2CCCN2Cc2cnn(C)c2)cc1` (stereo unspecified), 7.53%.
Regarding `O=C(NCc1cc2n(n1)CCCNC2)c1cn2cc(Cl)ccc2n1`, the cytotoxicity at 10 µM was -10.1%.
With `N#Cc1cnn(-c2ccc(C(=O)Nc3ccccn3)cc2)c1N`, the cytotoxicity at 10 µM is -9.03%.
In the case of `Cc1cc(C)nc(NCCC(=O)NCCn2ccnc2C)n1` it was 2.77%; in that of `CCN(CC1CCCO1)C(=O)Nc1cc(C(N)=O)ccc1OC` (stereo unspecified), -7.33%.
With `Cc1cc(CNC(=O)NCC(O)c2cccc(F)c2)no1` (stereo unspecified), the cytotoxicity at 10 µM was determined as 3.1%.
For `CO[C@@H]1CO[C@@]2(CCCN(Cc3nc(C)cs3)C2)C1` the value was -138%; for `COc1ccccc1-n1nc(-c2ccco2)n(CC(N)=O)c1=O`, 0.5%; for `Cc1ccc(CC(=O)N2CC[C@@H]3CN(CCN(C)C)CCO[C@@H]3C2)cc1`, 2.73%.
In the case of `O=C(C1CCCCC1)N1CCC2(COc3ncccc3S(=O)(=O)N2)C1` (stereo unspecified) it was 11.3%.
In the case of `CC(CNC(=O)c1cccc(C#N)c1)N1CCc2ccccc21` (stereo unspecified) it was -16.3%.
Consider `c1cnn(Cc2nnc3n2CCCN(Cc2ccsc2)C3)c1`, for which the cytotoxicity at 10 µM is -0.714%.
`O=C(NCCOc1ccccc1)c1ccc2c(c1)C(=O)NC2=O`: the cytotoxicity at 10 µM is 4.98%.
In the case of `Cc1ccc([C@@H]2CN(C(=O)c3cc(C)no3)C[C@H]2NC(=O)C2CC2)cc1` it was -1.82%.
For `CS(=O)(=O)N1CCC2(CCN(C(=O)c3cccs3)CC2)CC1` the value was -108%; for `CCOc1ccccc1C(CC(=O)O)NC(C)=O` (stereo unspecified), -4.19%; for `O=C(c1ccc(C2CCCN2)s1)N1CC=CC1` (stereo unspecified), 1.33%.
In the case of `O=C(COC1CCCC1)NCCc1nc(-c2ccccn2)cs1` it was 6.94%; in that of `CCCc1n[nH]c(C2CN(C(=O)c3cc(F)ccc3OC)CCO2)n1` (stereo unspecified), -5.58%.
`CN(C)c1ncc2c(n1)C1(CCN(Cc3ccccc3F)C1)COC2` (stereo unspecified): the cytotoxicity at 10 µM is 10.6%.
For `COc1ccc(N2CCN(Cc3noc(CC(C)C)n3)C(C)C2=O)cc1` (stereo unspecified) the value was 4.11%; for `N#Cc1cccnc1N1CCC(OCc2ccccc2)CC1`, -7.43%.
In the case of `Cc1cccc(N(C)S(=O)(=O)c2cc(C(=O)O)cs2)c1C` it was -0.731%; in that of `Cc1nc2cc(C(=O)N3CCn4c(nnc4C4CC4)C3)ccc2s1`, -1.41%.
In the case of `Cc1ccc(-n2ccnc2)c(C(=O)NCCCN(C)C)c1` it was -152%.
For `C[C@@H]1CC[C@@H](C)N1C(=O)c1cc(COc2ccccc2)[nH]n1`, the cytotoxicity at 10 µM turned out to be 4.82%.
On to `Cc1cc(CN(Cc2ccccc2)C(C)CN2CCOCC2)no1` (stereo unspecified), for which the cytotoxicity at 10 µM stood at 4.69%.
`CCc1noc(CNCCn2cc(C)cn2)n1`: the cytotoxicity at 10 µM is -2.54%.
In the case of `CN(C)C[C@H]1OC[C@@H]2CCN(S(=O)(=O)c3cccs3)C[C@@H]21` it was 3.04%.
For `Cc1ccccc1C1(CNC(=O)CCN2C(=O)CCC2=O)CC1` the value was -11.8%; for `COc1ccc(-c2ccccc2CCN)c(OC)c1`, 8.95%.
Regarding `Cc1cc(C)n(CC2CCN(CC(O)Cn3cccn3)CC2)n1` (stereo unspecified), the cytotoxicity at 10 µM is -5.58%.
For `O=C(NCc1nnnn1-c1ccccc1)c1ccc(C2CCCO2)s1` (stereo unspecified) the value was 0.363%.
In the case of `CC(C)C(O)CCNC(=O)Nc1cc(F)ccc1-n1cccn1` (stereo unspecified) it was -3.86%; in that of `CCC(=O)N1CCCC1(C)c1nc(C)no1` (stereo unspecified), 1.34%; in that of `Cc1nccc(N2C[C@H](NC(=O)CNS(C)(=O)=O)[C@@H](C3CC3)C2)n1`, -13.8%.
For `CCCc1nc(C)cc(N2CCC3(CCC(=O)N(CCO)C3)CC2)n1` the value was -6.71%; for `CC1c2cccn2CCN1C(=O)CCCc1nc(-c2ccco2)no1` (stereo unspecified), 7.16%; for `Cc1cnn(CCNCc2csc(-c3ccc(C(N)=O)cc3)n2)c1`, -7.75%.
On to `Cc1ncsc1CCN1CCC(N(C)Cc2ncc(C(C)C)o2)C1` (stereo unspecified), for which the cytotoxicity at 10 µM is -7.49%.
Consider `CC1CCN(CCCNC(=O)c2ccc(N(C)S(C)(=O)=O)cc2Cl)CC1`, for which the cytotoxicity at 10 µM was -0.488%.
In the case of `Cc1ncc2c(n1)CN(Cc1nc3ccccc3o1)CC2` it was -0.602%; in that of `Cn1cc(CN2CCCC3(CCN(C(=O)c4cnccn4)C3)C2)cn1` (stereo unspecified), -69.6%; in that of `Fc1ccccc1Cc1noc(CN2CCC(N3CCSCC3)CC2)n1`, -6.47%.
Turning to `CCOc1ccccc1Oc1ccc(CN)cn1`, the cytotoxicity at 10 µM was determined as 6.03%.
Take `COCCN1CCCC1c1nccnc1Nc1ncc(C)s1` (stereo unspecified): the cytotoxicity at 10 µM is -7.99%.
Take `Cc1occc1C(=O)NCCOc1ccc(C(F)(F)F)cn1`: the cytotoxicity at 10 µM is -7.62%.
For `Cc1nc(CN2C(=O)CC[C@@H]3[C@H]2CCN3C(=O)C2CCCO2)cs1` (stereo partly specified) the value was -9.33%.
